Measured values from ChEMBL document CHEMBL3351360, “Design and Synthesis of Orally Bioavailable Benzimidazole Reverse Amides as Pan RAF Kinase Inhibitors” (ACS Med Chem Lett, 2014).
Values after ≈ are worked out from the molar mass of the structure shown. Active and inactive are the calls of the source. No cut-off for these calls is given here.

How the values were obtained:
[1] = target: Serine/threonine-protein kinase B-raf (Homo sapiens, UniProt P15056, V600E); test: Inhibition of BRAF V600E mutant (unknown origin)
Chain of Serine/threonine-protein kinase B-raf (Homo sapiens, UniProt P15056, V600E) (P15056 2-766 V600E limits assumed): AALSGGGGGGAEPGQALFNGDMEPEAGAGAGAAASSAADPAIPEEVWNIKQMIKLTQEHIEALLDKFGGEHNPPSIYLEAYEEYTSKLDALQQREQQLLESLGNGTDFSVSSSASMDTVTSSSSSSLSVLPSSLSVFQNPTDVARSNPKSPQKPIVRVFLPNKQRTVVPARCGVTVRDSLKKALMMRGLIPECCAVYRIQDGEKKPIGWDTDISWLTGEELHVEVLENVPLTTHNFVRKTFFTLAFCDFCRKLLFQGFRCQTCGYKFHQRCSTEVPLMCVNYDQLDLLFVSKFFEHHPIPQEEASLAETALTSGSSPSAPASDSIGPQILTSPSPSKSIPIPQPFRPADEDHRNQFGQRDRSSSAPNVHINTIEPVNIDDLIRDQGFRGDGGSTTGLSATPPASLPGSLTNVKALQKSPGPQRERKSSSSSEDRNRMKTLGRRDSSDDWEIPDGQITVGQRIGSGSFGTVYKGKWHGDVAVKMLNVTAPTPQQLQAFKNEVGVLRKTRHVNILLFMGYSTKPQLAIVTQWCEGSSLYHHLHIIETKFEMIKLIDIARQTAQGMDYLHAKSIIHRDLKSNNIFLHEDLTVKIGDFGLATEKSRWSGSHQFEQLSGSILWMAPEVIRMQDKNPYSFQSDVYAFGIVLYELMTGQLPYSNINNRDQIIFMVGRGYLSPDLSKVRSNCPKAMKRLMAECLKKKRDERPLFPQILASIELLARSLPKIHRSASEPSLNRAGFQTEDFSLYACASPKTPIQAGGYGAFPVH

[2] = target: Serine/threonine-protein kinase B-raf (Homo sapiens, UniProt P15056); test: Inhibition of BRAF (unknown origin)-mediated ERK phosphorylation by cell-based assay
Chain of Serine/threonine-protein kinase B-raf (Homo sapiens, UniProt P15056) (P15056 whole entry): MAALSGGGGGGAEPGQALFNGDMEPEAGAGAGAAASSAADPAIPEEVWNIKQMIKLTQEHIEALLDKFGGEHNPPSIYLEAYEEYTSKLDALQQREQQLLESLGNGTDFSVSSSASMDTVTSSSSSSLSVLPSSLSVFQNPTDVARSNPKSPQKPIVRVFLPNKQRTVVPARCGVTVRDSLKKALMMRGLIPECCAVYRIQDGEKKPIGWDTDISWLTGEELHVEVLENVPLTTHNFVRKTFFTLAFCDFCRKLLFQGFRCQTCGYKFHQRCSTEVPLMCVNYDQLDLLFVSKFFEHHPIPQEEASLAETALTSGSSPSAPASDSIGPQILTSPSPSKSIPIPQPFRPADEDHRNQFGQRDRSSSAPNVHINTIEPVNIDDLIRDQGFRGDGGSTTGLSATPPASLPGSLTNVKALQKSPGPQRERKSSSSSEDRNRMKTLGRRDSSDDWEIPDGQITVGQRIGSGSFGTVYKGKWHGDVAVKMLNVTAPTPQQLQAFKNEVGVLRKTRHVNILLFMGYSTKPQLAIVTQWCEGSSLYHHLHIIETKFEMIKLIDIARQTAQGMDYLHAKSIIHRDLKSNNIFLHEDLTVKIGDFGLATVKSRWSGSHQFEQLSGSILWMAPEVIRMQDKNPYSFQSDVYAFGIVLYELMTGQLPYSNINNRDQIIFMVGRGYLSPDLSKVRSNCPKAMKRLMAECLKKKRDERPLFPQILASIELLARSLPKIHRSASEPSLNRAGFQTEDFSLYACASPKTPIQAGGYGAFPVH

[3] = Solubility of the compound at pH 7; assay type: physicochemical; conditions: buffer
Cytochrome P450 3A4 = Cytochrome P450 3A4 (Homo sapiens, UniProt P08684); test: Inhibition of CYP3A4 (unknown origin); assay type: ADME
Chain of Cytochrome P450 3A4 (P08684 whole entry): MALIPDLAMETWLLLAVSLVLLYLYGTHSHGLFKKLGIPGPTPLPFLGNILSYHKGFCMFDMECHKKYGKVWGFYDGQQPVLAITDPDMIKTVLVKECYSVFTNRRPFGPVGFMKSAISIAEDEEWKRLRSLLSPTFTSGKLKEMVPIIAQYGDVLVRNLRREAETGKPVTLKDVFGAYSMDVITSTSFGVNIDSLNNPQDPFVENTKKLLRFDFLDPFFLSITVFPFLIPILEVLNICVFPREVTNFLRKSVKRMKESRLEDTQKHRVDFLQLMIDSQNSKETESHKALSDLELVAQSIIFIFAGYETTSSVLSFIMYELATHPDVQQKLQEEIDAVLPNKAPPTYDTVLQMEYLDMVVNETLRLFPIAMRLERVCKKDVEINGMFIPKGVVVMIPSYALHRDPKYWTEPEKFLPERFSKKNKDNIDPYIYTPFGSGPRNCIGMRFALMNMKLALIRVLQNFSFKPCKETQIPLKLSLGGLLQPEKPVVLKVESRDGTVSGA

[4] = Clearance in rat at 10 mg/kg, po as single dose; assay type: ADME, organism-based; design: dose 10 mg/kg, route oral; conditions: in vivo
In short: (§1)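 Rats received a single oral dose of 10 mg/kg. Clearance, volume of distribution, half-life and oral bioavailability were derived from the plasma PK profile.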

Rattus norvegicus = test: Volume of distribution in rat at 10 mg/kg, po as single dose; assay type: ADME, organism-based; design: dose 10 mg/kg, route oral; conditions: in vivo; in short: as §1
[5] = Half life in rat at 10 mg/kg, po as single dose; assay type: ADME, organism-based; design: dose 10 mg/kg, route oral; conditions: in vivo; in short: as §1
[6] = Oral bioavailability in rat at 10 mg/kg as single dose; assay type: ADME, organism-based; conditions: in vivo; in short: as §1
[7] = target: Macrophage colony-stimulating factor 1 receptor (Homo sapiens, UniProt P07333); test: Inhibition of CSF1R kinase (unknown origin)
Chain of Macrophage colony-stimulating factor 1 receptor (P07333 whole entry): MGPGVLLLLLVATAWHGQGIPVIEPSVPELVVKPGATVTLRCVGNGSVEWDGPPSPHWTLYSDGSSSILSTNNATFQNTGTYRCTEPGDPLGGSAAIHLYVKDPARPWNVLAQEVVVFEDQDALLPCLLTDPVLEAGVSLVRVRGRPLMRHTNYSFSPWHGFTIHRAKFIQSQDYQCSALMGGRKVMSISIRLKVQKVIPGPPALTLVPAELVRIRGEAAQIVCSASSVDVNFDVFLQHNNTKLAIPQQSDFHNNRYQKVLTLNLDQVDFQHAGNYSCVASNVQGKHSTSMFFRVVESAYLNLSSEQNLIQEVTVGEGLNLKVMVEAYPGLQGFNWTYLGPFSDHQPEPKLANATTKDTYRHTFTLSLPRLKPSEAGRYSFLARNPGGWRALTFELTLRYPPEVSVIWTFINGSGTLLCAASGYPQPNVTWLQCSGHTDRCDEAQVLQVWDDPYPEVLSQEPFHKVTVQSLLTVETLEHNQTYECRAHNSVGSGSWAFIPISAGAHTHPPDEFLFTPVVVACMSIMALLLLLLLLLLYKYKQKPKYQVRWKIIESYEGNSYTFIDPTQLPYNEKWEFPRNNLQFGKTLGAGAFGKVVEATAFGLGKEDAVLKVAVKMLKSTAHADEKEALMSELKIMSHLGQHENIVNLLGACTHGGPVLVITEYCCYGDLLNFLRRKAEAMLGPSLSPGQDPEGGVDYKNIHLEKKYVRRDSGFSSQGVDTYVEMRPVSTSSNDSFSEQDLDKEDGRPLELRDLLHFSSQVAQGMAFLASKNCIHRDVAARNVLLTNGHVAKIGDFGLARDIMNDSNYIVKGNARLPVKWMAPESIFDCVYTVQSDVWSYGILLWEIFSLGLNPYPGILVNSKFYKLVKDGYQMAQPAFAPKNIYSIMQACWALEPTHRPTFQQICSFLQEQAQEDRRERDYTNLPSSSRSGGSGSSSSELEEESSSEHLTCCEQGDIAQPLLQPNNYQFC

[8] = target: Vascular endothelial growth factor receptor (Homo sapiens, UniProt P17948+P35916+P35968); test: Inhibition of VEGFR (unknown origin); assay type: protein assay
[9] = target: Mast/stem cell growth factor receptor Kit (Homo sapiens, UniProt P10721); test: Inhibition of c-Kit (unknown origin)
Chain of Mast/stem cell growth factor receptor Kit (P10721 whole entry): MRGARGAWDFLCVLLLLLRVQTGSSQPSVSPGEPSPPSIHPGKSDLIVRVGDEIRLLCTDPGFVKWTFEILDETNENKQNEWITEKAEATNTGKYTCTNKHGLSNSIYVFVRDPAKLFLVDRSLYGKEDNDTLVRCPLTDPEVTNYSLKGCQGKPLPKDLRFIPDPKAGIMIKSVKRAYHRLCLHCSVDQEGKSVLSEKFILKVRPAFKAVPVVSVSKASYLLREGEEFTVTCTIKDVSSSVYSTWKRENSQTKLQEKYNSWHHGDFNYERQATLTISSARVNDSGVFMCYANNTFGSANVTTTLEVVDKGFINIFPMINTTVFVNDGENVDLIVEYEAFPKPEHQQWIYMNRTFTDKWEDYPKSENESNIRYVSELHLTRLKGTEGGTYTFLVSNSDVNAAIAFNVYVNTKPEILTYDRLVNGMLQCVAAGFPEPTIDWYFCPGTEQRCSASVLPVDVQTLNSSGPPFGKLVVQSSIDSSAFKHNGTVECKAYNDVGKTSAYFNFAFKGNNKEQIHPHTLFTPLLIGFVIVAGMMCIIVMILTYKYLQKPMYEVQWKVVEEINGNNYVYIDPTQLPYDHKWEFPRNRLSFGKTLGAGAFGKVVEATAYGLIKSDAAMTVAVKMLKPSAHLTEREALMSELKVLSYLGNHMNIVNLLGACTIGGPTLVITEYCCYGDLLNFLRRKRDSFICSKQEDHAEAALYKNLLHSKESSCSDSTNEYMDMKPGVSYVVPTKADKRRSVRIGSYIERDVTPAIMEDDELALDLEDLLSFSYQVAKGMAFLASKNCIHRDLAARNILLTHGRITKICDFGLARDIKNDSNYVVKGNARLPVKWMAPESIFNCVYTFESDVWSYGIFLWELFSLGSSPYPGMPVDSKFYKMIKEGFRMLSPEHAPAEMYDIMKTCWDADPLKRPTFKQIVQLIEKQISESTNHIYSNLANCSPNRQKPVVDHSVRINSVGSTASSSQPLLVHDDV

[10] = target: Platelet-derived growth factor receptor (Homo sapiens, UniProt P09619+P16234); test: Inhibition of PDGFR (unknown origin); assay type: protein-complex assay
[11] = target: Proto-oncogene tyrosine-protein kinase Src (Homo sapiens) (UniProt P12931); test: Inhibition of SRC (unknown origin)
Chain of Proto-oncogene tyrosine-protein kinase Src (Homo sapiens) (P12931 2-536 limits assumed): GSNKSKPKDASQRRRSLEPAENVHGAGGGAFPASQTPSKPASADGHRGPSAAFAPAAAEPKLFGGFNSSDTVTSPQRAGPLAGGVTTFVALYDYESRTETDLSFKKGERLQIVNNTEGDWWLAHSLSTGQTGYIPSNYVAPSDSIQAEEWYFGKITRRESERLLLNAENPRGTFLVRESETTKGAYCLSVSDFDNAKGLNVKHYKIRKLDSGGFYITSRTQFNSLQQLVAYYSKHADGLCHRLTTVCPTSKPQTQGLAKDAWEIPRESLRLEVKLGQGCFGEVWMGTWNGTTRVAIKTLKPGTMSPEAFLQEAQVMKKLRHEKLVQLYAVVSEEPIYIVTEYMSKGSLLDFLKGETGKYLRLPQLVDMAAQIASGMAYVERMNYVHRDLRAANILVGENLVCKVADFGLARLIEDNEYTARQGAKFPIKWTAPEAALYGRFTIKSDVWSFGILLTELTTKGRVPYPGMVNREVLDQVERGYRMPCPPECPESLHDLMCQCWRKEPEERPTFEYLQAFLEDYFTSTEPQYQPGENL

[12] = target: Tyrosine-protein kinase Lck (Homo sapiens, UniProt P06239); test: Inhibition of LCK (unknown origin)
Chain of Tyrosine-protein kinase Lck (P06239 whole entry): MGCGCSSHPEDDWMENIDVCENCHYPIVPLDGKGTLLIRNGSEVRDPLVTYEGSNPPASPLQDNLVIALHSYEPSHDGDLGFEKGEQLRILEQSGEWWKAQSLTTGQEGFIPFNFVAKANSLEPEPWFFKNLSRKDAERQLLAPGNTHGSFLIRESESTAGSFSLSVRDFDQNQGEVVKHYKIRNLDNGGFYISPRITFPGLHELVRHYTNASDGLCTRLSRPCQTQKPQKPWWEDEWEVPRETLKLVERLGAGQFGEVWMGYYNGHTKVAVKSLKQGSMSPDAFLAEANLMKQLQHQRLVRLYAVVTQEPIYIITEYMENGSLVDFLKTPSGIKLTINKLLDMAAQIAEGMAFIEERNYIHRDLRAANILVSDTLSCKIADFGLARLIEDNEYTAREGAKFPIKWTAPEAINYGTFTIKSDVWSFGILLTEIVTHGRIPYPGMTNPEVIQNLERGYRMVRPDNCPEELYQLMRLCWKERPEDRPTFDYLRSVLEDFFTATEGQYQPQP

HT-29 [13] = test: Antitumor activity against human HT-29 cells harboring B-RAF V600E mutant xenografted in nude mouse assessed as tumor growth inhibition at 10 mg/kg/day for […] relative to control; assay type: functional
In short: (§2)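 Nude mice received subcutaneous HT29 (BRAF V600E) colorectal cells at 3×10^6 cells/mouse, and tumors were established over 10 days. Mice were then randomized into 4 groups and dosed orally once daily with vehicle (5 mM citrate) or compound at 10, 30 or 100 mg/kg for 17 days. Tumor growth is given as ΔT/ΔC, and body weight was monitored.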

HT-29 [14] = test: Antitumor activity against human HT-29 cells harboring B-RAF V600E mutant xenografted in nude mouse assessed as tumor growth inhibition at 30 mg/kg/day […] relative to control; assay type: functional; in short: as §2
HT-29 [15] = test: Antitumor activity against human HT-29 cells harboring B-RAF V600E mutant xenografted in nude mouse assessed as tumor growth inhibition at 100 mg/kg/day […] relative to control; assay type: functional; in short: as §2
Mus musculus [16] = test: Toxicity in human HT-29 cells harboring B-RAF V600E mutant xenografted nude mouse assessed as body weight loss at 10 mg/kg/day for […] relative to control; assay type: organism-based; conditions: in vivo; in short: as §2
Mus musculus [17] = test: Toxicity in human HT-29 cells harboring B-RAF V600E mutant xenografted nude mouse assessed as body weight loss at 30 mg/kg/day […] relative to control; assay type: organism-based; conditions: in vivo; in short: as §2
Mus musculus [18] = test: Toxicity in human HT-29 cells harboring B-RAF V600E mutant xenografted nude mouse assessed as body weight loss at 100 mg/kg/day […] relative to control; assay type: organism-based; conditions: in vivo; in short: as §2
HT-29 [19] = test: Inhibition of ERK phosphorylation in human HT-29 cells harboring B-RAF V600E mutant xenografted in nude mouse at 30 to 100 mg/kg/day for 16 days measured 4 to 24 hrs post final dose by Western blot analysis relative to control; assay type: functional, organism-based; conditions: TDE = time-dependent effect
In short: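 HT29 (BRAF V600E) subcutaneous xenografts in nude mice were dosed orally once daily in 5 mM citrate vehicle at 30 or 100 mg/kg. Tumors were harvested 4 and 24 h after the final dose. Lysates were analysed by Western blot for pERK and total ERK.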

[20] = Stability in mouse plasma assessed as compound remaining at 1 uM at 37 degC after 45 mins; assay type: ADME, cell-free; conditions: read-out: Stability
[21] = target: Voltage-gated inwardly rectifying potassium channel KCNH2 (Homo sapiens, UniProt Q12809); test: Inhibition of human ERG

Row | IC50 [1] | EC50 [2] | Compound | further results
1 | 0.4 nM | 100 nM | CC(=O)Nc1cc(Oc2ccc3c(c2)nc(Nc2cccc(OC(F)(F)F)c2)n3C)ccn1 | 
2 | < 0.4 nM | 50 nM | CC(=O)Nc1cc(Oc2ccc3c(c2)nc(Nc2cccc(C(C)C)c2)n3C)ccn1 | 
3 | 20 nM | 100 nM | CC(C)N1CCC(C(=O)Nc2cc(Oc3ccc4c(c3)nc(Nc3cccc(C(C)(C)C)c3)n4C)ccn2)CC1 | solubility [3]: 581 µg/mL (≈ 1070 µM); INH (Cytochrome P450 3A4): 3 µM; CL/F [4]: 90 mL/min/kg; Vd (Rattus norvegicus): 17.784 L/kg; half-life [5]: 4.18 h; bioavailability [6]: 15%
4 | 10 nM | 100 nM | CN1CCC(C(=O)Nc2cc(Oc3ccc4c(c3)nc(Nc3cccc(C(C)(C)C)c3)n4C)ccn2)CC1 | 
5 | 1 nM | 90 nM | CC(=O)Nc1cc(Oc2ccc3c(c2)nc(Nc2cc(C(F)(F)F)ccc2F)n3C)ccn1 | 
6 | 3 nM | 40 nM | CC(=O)Nc1cc(Oc2ccc3c(c2)nc(Nc2cccc(C(C)(C)C)c2)n3C)ccn1 | 
7 | 7 nM | 100 nM | Cn1c(Nc2cccc(C(C)(C)C)c2)nc2cc(Oc3ccnc(NC(=O)C4CCNCC4)c3)ccc21 | 
8 | 2 nM | 100 nM | CC(C)N1CCC(C(=O)Nc2cc(Oc3ccc4c(c3)nc(Nc3cc(C(F)(F)F)ccc3F)n4C)ccn2)CC1 | CL/F [4]: 49 mL/min/kg; bioavailability [6]: 54%
9 | 1 nM | 80 nM | CCc1ccc(Nc2nc3cc(Oc4ccnc(NC(C)=O)c4)ccc3n2C)cc1 | 
10 | 1 nM | 100 nM | CC(=O)Nc1cc(Oc2ccc3c(c2)nc(Nc2ccc(OC(F)(F)F)cc2)n3C)ccn1 | 
11 | 4 nM | 90 nM | CC(=O)Nc1cc(Oc2ccc3c(c2)nc(Nc2ccc(C(C)C)cc2)n3C)ccn1 | 
12 | 3 nM | 400 nM | CC(=O)Nc1cc(Oc2ccc3c(c2)nc(Nc2cccc(C(F)(F)F)c2)n3C)ccn1 | 
13 | < 0.4 nM | 100 nM | CCc1cccc(Nc2nc3cc(Oc4ccnc(NC(C)=O)c4)ccc3n2C)c1 | 
14 | 6 nM | 100 nM | CCN1CCN(CC(=O)Nc2cc(Oc3ccc4c(c3)nc(Nc3cc(C(F)(F)F)ccc3F)n4C)ccn2)CC1 | INH (Cytochrome P450 3A4): > 25 µM; CL/F [4]: 32 mL/min/kg; Vd (Rattus norvegicus): 12.737 L/kg; half-life [5]: 5.67 h; bioavailability [6]: 40%; IC50 [7]: < 10 nM; IC50 [8]: < 10 nM; IC50 [9]: < 10 nM; IC50 [10]: < 10 nM; inhibition [11]: inactive; IC50 [12]: 240 nM; T/C (HT-29 [13]): 52%; T/C (HT-29 [14]): 72%; T/C (HT-29 [15]): 75%; Activity (Mus musculus [16]): Non-toxic; Activity (Mus musculus [17]): Non-toxic; Activity (Mus musculus [18]): 13%; inhibition (HT-29 [19]): tde; remaining at 0.75 h, 1 µM [20]: 1%; INH [21]: 2.3 µM
15 | 6 nM | 100 nM | CC(C)N1CCN(CC(=O)Nc2cc(Oc3ccc4c(c3)nc(Nc3cc(C(F)(F)F)ccc3F)n4C)ccn2)CC1 | INH (Cytochrome P450 3A4): 14 µM
16 | 9 nM | 50 nM | CC(=O)Nc1cc(Oc2ccc3c(c2)nc(Nc2ccc(C(C)(C)C)cc2)n3C)ccn1 | 
17 | 4 nM | 50 nM | CC(=O)Nc1cc(Oc2ccc3c(c2)nc(Nc2ccc(C(F)(F)F)cc2)n3C)ccn1 | remaining at 0.75 h, 1 µM [20]: 100%
